Screening results as filed in PubChem.
Rows were chosen to be rich in hits. Some 3.2% of all compounds tested hit in one or more screens of this group.
PfHsp90 set2: inhibits growth of yeast expressing Plasmodium falciparum Hsp90. inhibition, % at 9.4 µM. S. cerevisiae expressing PfHsp90, BacTiter-Glo ATP, 48 h; yeast lacking PDR1 and PDR3 efflux regulators. actives 0.32% (n = 310,000);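 active = every replicate shows inhibition above about 80%, whatever the replicate mean, limit read from the data; inconclusive = mean inhibition reaches the set limit but some replicate falls short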
DENV2 CPE: inhibitors of DENV2 cytopathic effect; actives 1.7% (n = 350,000); AID 651640; CPE inhibition, % at 9.99 µM; DENV2-infected cells, cytopathic effect rescue, plate reader; in the data active = CPE inhibition above about 20%, passing the limit was not always enough; inconclusive = no clear call, values can overlap the other calls; tested in BHK-21 cells
S100A4 MyoIIA: inhibitors of human S100A4 binding to myosin IIA peptide; S100A4/TAMRA-MyoIIA peptide fluorescence polarization; AID 652163; actives 0.14% (n = 360,000); P26447; inhibition, % at 10.7 µM;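 active = mean inhibition of at least 70% across replicates, with every replicate also reaching that level; inconclusive = mean inhibition reaches 70% but some replicates fall short; inactive = mean inhibition below 70%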
Target sequence (P26447 whole entry, looked up): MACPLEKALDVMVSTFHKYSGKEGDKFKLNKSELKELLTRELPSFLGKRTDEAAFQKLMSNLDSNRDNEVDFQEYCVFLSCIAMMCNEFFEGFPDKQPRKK
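Material: S100A4 monomer protein | Medium: HEPES pH 7.2 with CaCl2, KCl, NaCl, DTT, Triton | Reagent: Labelled myosin peptide probe, 5 nM | Doses: One dose per compound | Times: 5 min incubation before reading | Benchmarks: Neutral control DMSO, positive control TFP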
MLL AF4-AF9 inh: MLL-AF4/AF9 protein interaction inhibition. P42568. AlphaScreen, biotin-AF4 peptide binding to FLAG-AF9. inhibition, % at 10 µM. actives 0.47% (n = 350,000);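 active = every replicate reaching a set inhibition limit, whatever the replicate mean, cut at about 25% in these data; inconclusive = mean inhibition reaches that limit but some replicates miss it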
Target sequence (P42568 whole entry, looked up): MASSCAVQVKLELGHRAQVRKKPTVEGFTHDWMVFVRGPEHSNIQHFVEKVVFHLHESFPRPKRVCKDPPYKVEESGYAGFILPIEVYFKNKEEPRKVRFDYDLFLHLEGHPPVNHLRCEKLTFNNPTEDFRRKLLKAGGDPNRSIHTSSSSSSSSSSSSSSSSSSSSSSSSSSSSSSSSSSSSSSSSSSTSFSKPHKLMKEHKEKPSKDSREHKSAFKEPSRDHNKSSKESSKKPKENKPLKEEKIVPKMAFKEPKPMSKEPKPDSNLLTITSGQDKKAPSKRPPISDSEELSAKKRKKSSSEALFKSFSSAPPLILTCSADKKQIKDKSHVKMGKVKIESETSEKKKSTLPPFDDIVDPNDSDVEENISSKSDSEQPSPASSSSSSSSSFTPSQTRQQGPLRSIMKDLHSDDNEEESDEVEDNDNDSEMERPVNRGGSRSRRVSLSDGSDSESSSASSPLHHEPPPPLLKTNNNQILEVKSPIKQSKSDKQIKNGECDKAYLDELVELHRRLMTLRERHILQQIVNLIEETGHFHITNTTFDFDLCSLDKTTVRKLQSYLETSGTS
Cneo AK release: causes C. neoformans cell lysis; adenylate kinase release luminescence, 4 h; normalised: neutral wells 0, clomiphene wells 100; lysis activity, % at 15 µM; actives 0.2% (n = 360,000); AID 651654;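 active = mean lysis activity across replicates of at least 80%, whatever share of replicates individually reach that level; inactive = mean lysis activity below 80%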
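Material – Cryptococcus neoformans yeast cells · Quantity – 5 × 10^6 yeast cells/mL · Buffer or medium – YPD medium · Compound – single dose · Timing – 4 h static compound exposure, 37 °C, read 1 h post-reagent · Signal – adenylate kinase release luminescence · Read-out basis – lysis from increased AK signal · Benchmarks – Clomiphene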
rRNA inh HTS: selective bacterial rRNA inhibition in E. coli; E. coli WT GFP vs humanized-ribosome RFP mutants, fluorescence, 24 h; hits give low values; DMSO median 0, no signal -100; actives 1.6% (n = 350,000); GFP signal change (wild-type ribosome), % (concentration not given with the values); AID 720706;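 active = significant combined selectivity score with lowered wild-type GFP, culture density cut under 30%, mutant RFP and density less affected; inactive = any of these conditions unmet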
Large screens that a line does not name were inactive; ! = not active in a repeat.

COc1ccc(/C=C/C(=O)c2ccc(OC)cc2OC)cc1	none
CCc1nc2ccc(C(=O)N3CCN(c4ccc([N+](=O)[O-])cc4)CC3)cc2nc1CC	rRNA inh HTS -23
COC(=O)c1nn(-c2ccccc2)c(Sc2ccc(Br)cc2)c1/C=N/O	rRNA inh HTS -20 (no result: DENV2 CPE, MLL AF4-AF9 inh)
COc1ccc(-c2c(-c3ccccc3)c(C(=O)C(=O)NCCCN(C)C)n3ccc4cc(OC)c(OC)cc4c23)cc1OC	MLL AF4-AF9 inh 38
CCCCC(=O)NC(c1cccc([N+](=O)[O-])c1)c1ccc2cccnc2c1O (configuration not stated)	PfHsp90 set2 115.0
CCCC(=O)Nc1ccc2c(c1)C(=O)N(C)[C@@H]1CC[C@@H](CC(=O)NCC3CC3)O[C@@H]1CO2	DENV2 CPE inconclusive (no result: PfHsp90 set2)
CCCCNc1ccc2c(c1)OC[C@@H](Cc1ccccc1)NS2(=O)=O	rRNA inh HTS -28 (no result: PfHsp90 set2, Cneo AK release)
Cc1noc(C)c1S(=O)(=O)Nc1ccc2c(c1)CC(=O)N([C@H](C)CO)C[C@@H](C)[C@H](CN(C)C(=O)Nc1ccccc1)O2	none (no result: PfHsp90 set2, Cneo AK release)
Cc1ccc(SC(CC(=O)c2ccc(F)cc2)C(=O)O)cc1 (configuration not stated)	none
COc1cc(Cl)c(C)cc1NC(C)C(=O)Nc1cc(C(F)(F)F)ccc1N1CCOCC1 (configuration not stated)	none (no result: DENV2 CPE, S100A4 MyoIIA, MLL AF4-AF9 inh, Cneo AK release, rRNA inh HTS)
CCCC#Cc1ccc([C@@H]2[C@@H](CO)N3C(=O)CN(C(=O)NC4CCCC4)C[C@@H]23)cc1	none (no result: PfHsp90 set2, Cneo AK release)
C[C@H](CO)N1C[C@H](C)[C@H](CN(C)S(=O)(=O)c2cccs2)OCc2ccccc2-c2c(n(C)c3ccccc23)C1=O	none (no result: PfHsp90 set2)
COc1cccc(N2CCN(C(=O)c3cccc(NC4=NC5CS(=O)(=O)CC5S4)c3)CC2)c1 (configuration not stated)	DENV2 CPE 35
C/C=C(/C)C(=O)O[C@@H]1[C@H](OC(=O)C=C(C)C)c2c(ccc3ccc(=O)oc23)OC1(C)C	none (no result: DENV2 CPE)
CCC(=O)NC(c1ccc(OC)cc1)c1c(O)ccc2ccccc12 (configuration not stated)	none
CN(CCOc1ccccc1)C(=O)c1ccc(OC2CCN(C(=O)C3CC3)CC2)cc1	rRNA inh HTS -19
Cc1ccc(C)c(/C=C/C(=O)c2ccccc(=O)c2O)c1	PfHsp90 set2 103 (no result: DENV2 CPE, S100A4 MyoIIA, MLL AF4-AF9 inh, rRNA inh HTS)
COc1cc(/C=C2\SC(=S)N(C(C(=O)O)c3ccccc3)C2=O)cc(OC)c1OC (configuration not stated)	rRNA inh HTS -26 (no result: MLL AF4-AF9 inh)
O=C(CSCc1ccccc1)N/N=C/c1ccccc1OCc1ccccc1	rRNA inh HTS -27
O=C(NCCCC1CCCC1)C1CCC(=O)N(Cc2cccc(C(F)(F)F)c2)C1 (configuration not stated)	DENV2 CPE 26.1
COc1ccc(CN(C)C[C@@H]2Oc3ccc(NC(=O)Nc4ccc5c(c4)OCO5)cc3C(=O)N([C@H](C)CO)C[C@@H]2C)cc1	none (no result: PfHsp90 set2)
CCCCCCCNC(=O)c1ccc(N2CCC3(CC2)OCCO3)c([N+](=O)[O-])c1	rRNA inh HTS -25.5 (no result: Cneo AK release)
O=C(NNC(=S)NC(=O)c1ccccc1[N+](=O)[O-])c1ccccc1O	none (no result: Cneo AK release)
CCOC(=O)C1CCCN(C(=O)c2ccc(OC(C)=O)cc2)C1 (configuration not stated)	none (no result: DENV2 CPE, S100A4 MyoIIA, MLL AF4-AF9 inh, rRNA inh HTS)
C[C@@H]1CN([C@@H](C)CO)C(=O)Cc2cc(NS(=O)(=O)c3ccc(F)cc3)ccc2O[C@H]1CN(C)S(=O)(=O)c1ccc(F)cc1	none (no result: PfHsp90 set2)
COc1ccccc1N1CCN(S(=O)(=O)c2ccccc2F)CC1	rRNA inh HTS -22
COc1ccc(S(=O)(=O)Nc2cccc(-c3ccc(N4CCCCCC4)nn3)c2)cc1OC	none
C/C=C(/C)C(=O)O[C@@H]1c2c(ccc3ccc(=O)oc23)OC(C)(C)[C@@H]1OC(=O)/C(C)=C\C	DENV2 CPE 25.9
Cc1noc(C)c1S(=O)(=O)Nc1ccccc1Oc1ccccc1	rRNA inh HTS -22 (no result: Cneo AK release)
C[C@H](CO)N1C[C@H](C)[C@H](CN(C)C(=O)Nc2ccc(C(F)(F)F)cc2)OCCCC[C@H](C)Oc2ccc(NS(=O)(=O)c3ccc(F)cc3)cc2C1=O	DENV2 CPE 82 (no result: PfHsp90 set2)
N#C[C@@H]1[C@@H](c2ccc(-c3cccc(F)c3)cc2)[C@H](CO)N1C(=O)NC1CCCCC1	DENV2 CPE inconclusive (no result: PfHsp90 set2, Cneo AK release)
CCOc1ccc(/C=C(\C(=O)O)c2ccc(S(=O)(=O)N3CCCCC3)s2)cc1OC	rRNA inh HTS -23 (no result: PfHsp90 set2)
Cc1ccc(S(=O)(=O)Nc2ccc3c(c2)CC(=O)N([C@@H](C)CO)C[C@H](C)[C@@H](CN(C)C(=O)Nc2c(C)noc2C)O3)cc1	none (no result: PfHsp90 set2)
CC(=O)Nc1cccc(OCCCNC(=O)c2ccc(F)cc2)c1	none
O=C(CSc1nnc(-c2c[nH]c3ccccc23)o1)N1c2ccccc2CCc2ccccc21	none
COC(=O)c1nn(-c2ccccc2)c(Sc2ccc(Cl)cc2)c1/C=N/O	none (no result: DENV2 CPE, S100A4 MyoIIA, MLL AF4-AF9 inh, rRNA inh HTS)
O=C(/C=C/c1ccccc1Cl)c1ccc(O)cc1	PfHsp90 set2 110
C[C@@H]1CN([C@@H](C)CO)C(=O)c2cc(NC(=O)CCN3CCOCC3)ccc2O[C@H]1CN(C)Cc1ccc2c(c1)OCO2	none (no result: PfHsp90 set2)
Cc1ccc(C)c(NC(=O)c2ccccc2O)c1	none (no result: DENV2 CPE, S100A4 MyoIIA, MLL AF4-AF9 inh, rRNA inh HTS)
Cc1ccc(C)c(N2CCN(C(=O)c3ccc(Cl)c(NC4=NC5CS(=O)(=O)CC5S4)c3)CC2)c1 (configuration not stated)	DENV2 CPE 28
O=C(C[C@@H]1CC[C@H](NC(=O)c2ccc3c(c2)OCO3)[C@@H](CO)O1)NCc1ccc(F)cc1	DENV2 CPE 32! (no result: PfHsp90 set2)
CC(C)NC(=O)N(C)C[C@H]1OCCCC[C@@H](C)Oc2ccc(NC(=O)c3ccncc3)cc2C(=O)N([C@@H](C)CO)C[C@@H]1C	none (no result: PfHsp90 set2)
O=C(C[C@@H]1CC[C@@H]2[C@H](COC[C@@H](O)CN2S(=O)(=O)c2ccccc2)O1)NCCN1CCCC1	none (no result: PfHsp90 set2, Cneo AK release)
CC(=O)NC[C@H]1[C@@H](c2ccc(-c3ccccc3)cc2)[C@@H](CO)N1C(=O)C1CCC1	DENV2 CPE 31 (no result: PfHsp90 set2)
C[C@H](CO)N1C[C@H](C)[C@H](CN(C)C)Oc2ccc(NC(=O)Nc3cccc4ccccc34)cc2CC1=O	DENV2 CPE 35 (no result: PfHsp90 set2)
C[C@@H]1CCCCO[C@H](CN(C)Cc2ccccc2)[C@H](C)CN([C@@H](C)CO)C(=O)c2cc(NC(=O)Nc3ccc(F)cc3)ccc2O1	none (no result: PfHsp90 set2)
CC(=O)N1CCC(=NNc2nc3ccccc3[nH]2)CC1	rRNA inh HTS -18.1
CN1C(=O)c2ccccc2OC1(C)Cc1ccccc1 (configuration not stated)	rRNA inh HTS -21 (no result: Cneo AK release)
S=C(NC1CC1)N1CCCc2ccccc21	DENV2 CPE 54
CCCNC(=O)N(C)C[C@@H]1Oc2cc(C3=CCCCC3)ccc2S(=O)(=O)N([C@H](C)CO)C[C@H]1C	DENV2 CPE 47 (no result: PfHsp90 set2)
